Experiment [1] concerns the target BDNF/NT-3 growth factors receptor (Rattus norvegicus) (UniProt Q63604). The experiment in a line: Agonist activity at TrkB in E17 rat primary cortical neurons assessed as AKT phosphorylation at Ser 473 at 500 nM after 15 mins by ELISA. It is filed as functional, cell-based. To be noted: Cerebral cortex neuron.
The target is the same in experiment [2]. The experiment in a line: Agonist activity at TrkB in E17 rat primary cortical neurons assessed as TrkB phosphorylation at 817 at 500 nM after 15 mins by immunoblotting. Type of experiment: functional, cell-based. As to conditions: Cerebral cortex neuron. Summed up:
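Rat cortical neurons from E17 embryos, 13 DIV, were treated with 500 nM compound for 15 min. Lysates were run on 10% SDS-PAGE and immunoblotted with p-TrkB Y817 antibody at 1:20,000–40,000.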
For orientation: In western blotting, separated proteins are transferred to a membrane and probed.

The target is the same in experiment [3]. The experiment can be described thus: Agonist activity at TrkB in E17 rat primary cortical neurons assessed as AKT phosphorylation at Ser 473 at 500 nM after 15 mins by ELISA relative to control. Type of experiment: functional, cell-based. To be noted: Cerebral cortex neuron.
Experiment [4] shares this target. The experiment can be described thus: […] in E17 rat primary cortical neurons at 500 nM after 15 mins by immunoblotting. To be noted: Cerebral cortex neuron. Summed up:
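Primary cortical neurons from E17 rat embryos, 13 DIV, exposed to compound at 500 nM for 15 min. Lysates resolved on 10% SDS-PAGE and immunoblotted for phospho-TrkB (p-TrkB Y817 antibody, 1:20,000–40,000) alongside other signalling antibodies.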

For experiment [5] the target is unchanged. The experiment in a line: Agonist activity at TrkB in E17 rat primary cortical neurons by immunoblotting. As to conditions: Cerebral cortex neuron. It is filed as functional, cell-based.
Experiment [6] has the same target. The experiment can be described thus: Agonist activity at TrkB in E17 rat primary rat cortical neurons assessed as AKT phosphorylation at Ser 473 at 500 nM after 15 mins by ELISA. It is filed as functional. On the technique in general: An ELISA detects its analyte on a solid surface through an enzyme-linked reagent.
Another experiment relates to Mus musculus. The experiment in a line: Neuroprotective activity in C57BL/6J mouse assessed as inhibition of kainic acid-induced caspase 3 activation in hippocampus region at 5 mg/kg, po administered 2 to 8 hrs prior to kainic acid challenge measured after 2 hrs by immunoblotting. Type of experiment: functional, organism-based. On the set-up: dose 5 mg/kg. Summed up:
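C57BL/6J mice dosed orally by gavage at 5 mg/kg. Kainic acid 20 mg/kg i.p. given at 0, 2 or 6 h after dosing. Mice killed 2 h after kainic acid; hippocampal lysates immunoblotted with anti-p-TrkB and anti-active caspase-3.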

47 molecules from ChEMBL document CHEMBL1800034, “A synthetic 7,8-dihydroxyflavone derivative promotes neurogenesis and exhibits potent antidepressant effect” (J Med Chem, 2010) can be followed below.

Calls of active or inactive are those of the source. No cut-off for these calls is given here.

BDNF/NT-3 growth factors receptor (Rattus norvegicus), sequence (Q63604 whole entry): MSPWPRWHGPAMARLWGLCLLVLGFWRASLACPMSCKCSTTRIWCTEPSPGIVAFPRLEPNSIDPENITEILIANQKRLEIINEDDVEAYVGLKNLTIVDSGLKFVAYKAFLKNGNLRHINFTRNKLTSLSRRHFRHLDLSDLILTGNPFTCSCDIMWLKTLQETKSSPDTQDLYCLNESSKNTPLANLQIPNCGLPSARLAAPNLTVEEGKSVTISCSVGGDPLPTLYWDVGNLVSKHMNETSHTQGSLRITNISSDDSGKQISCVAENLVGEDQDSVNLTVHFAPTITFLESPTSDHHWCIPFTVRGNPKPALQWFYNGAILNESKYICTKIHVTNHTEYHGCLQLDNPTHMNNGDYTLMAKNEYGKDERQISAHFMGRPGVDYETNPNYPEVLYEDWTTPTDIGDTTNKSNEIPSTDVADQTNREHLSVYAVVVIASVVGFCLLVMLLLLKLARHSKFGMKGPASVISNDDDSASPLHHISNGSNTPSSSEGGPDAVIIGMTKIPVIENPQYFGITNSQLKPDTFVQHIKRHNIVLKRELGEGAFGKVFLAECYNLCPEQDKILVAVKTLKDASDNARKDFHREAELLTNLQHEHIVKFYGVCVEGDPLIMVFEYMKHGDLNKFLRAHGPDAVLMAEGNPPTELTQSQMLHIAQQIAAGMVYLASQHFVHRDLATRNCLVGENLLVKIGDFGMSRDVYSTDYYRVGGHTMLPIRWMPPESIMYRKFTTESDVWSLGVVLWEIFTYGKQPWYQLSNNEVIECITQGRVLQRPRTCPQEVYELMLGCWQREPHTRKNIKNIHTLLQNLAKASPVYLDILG

For `O=c1cc(-c2cccc(O)c2)oc2c1ccc1ccccc12`, the result in experiment [1] was inactive.
As to `O=c1c(O)c(-c2ccccc2O)oc2ccccc12`, the result in experiment [1] was inactive.
Same read-out and setting: under `COc1cccc(-c2cc(=O)c3ccc(OC)cc3o2)c1` stands “inactive”.
Still for that read-out and setting: under `O=c1cc(-c2ccccc2)oc2ccccc12` stands “inactive”; under `O=c1cc(-c2cc(O)cc(O)c2)oc2ccccc12`, “inactive”.
As to `O=c1cc(-c2ccccc2)oc2c(O)c(O)cc(O)c12`, the result in experiment [2] and in experiment [1] was Active.
As for `O=c1cc(-c2cccc(O)c2)oc2ccccc12`, the result in experiment [1] was inactive.
Regarding `COc1cccc(-c2cc(=O)c3ccc(O)cc3o2)c1`, in experiment [1], the outcome was inactive.
The same measure, in the same setting: with `COc1ccc(-c2c(C)c3ccc(O)cc3oc2=O)cc1` the entry was “inactive”; with `O=c1cc(-c2ccc(O)c(O)c2)oc2ccccc12`, “inactive”.
With `O=c1cc(-c2cccc(O)c2)oc2c(O)c(O)ccc12`, the outcome in experiment [2] was Active. In experiment [3], the fold change (FC) was 2.
Consider `O=c1c(O)c(-c2ccc(O)c(O)c2)oc2c(O)c(O)cc(O)c12`, for which the inhibition entry in experiment [4] is “Active”.
In the case of `O=c1cc(-c2ccccc2)oc2cc(O)c(O)cc12`, the result in experiment [1] was Active.
Same read-out and setting: under `O=c1cc(-c2ccccc2)oc2cc(O)c(O)c(O)c12` stands “inactive”.
With `O=c1c(O)c(-c2ccccc2)oc2cc(O)ccc12`, the result in experiment [2] and in experiment [1] was Active.
For `O=c1cc(-c2cccc(O)c2)oc2cc(O)ccc12`, the result in experiment [2] and in experiment [1] was Active.
For the molecule `O=c1cc(-c2ccccc2)oc2cc(O)cc(O)c12`, the outcome in experiment [1] was inactive.
Still for that read-out and setting: with `O=c1cc(-c2ccccc2)oc2ccc(O)c(O)c12` the entry was “inactive”.
For `O=c1cc(-c2cccc(O)c2)oc2cc(O)c(O)cc12`, the outcome in experiment [1] was Active.
Regarding `O=c1cc(-c2ccc(O)cc2)oc2c(O)c(O)ccc12`, in experiment [2], the result was Active.
As to `O=c1cc(-c2ccccc2)oc2ccc(O)cc12`, the result in experiment [1] was inactive.
In the case of `O=c1cc(-c2ccccc2O)oc2ccccc12`, the result in experiment [1] was inactive.
Same read-out and setting: under `O=c1c(O)c(-c2cccc(O)c2)oc2ccccc12` stands “inactive”; under `C[S+](C)[O-]`, “inactive”.
Same read-out and setting: under `COc1cccc(-c2cc(=O)c3ccccc3o2)c1OC` stands “inactive”; under `O=c1c(-c2ccccc2)coc2cc(O)ccc12`, “inactive”.
Still for that read-out and setting: under `O=c1cc(-c2ccccc2)oc2cc(O)ccc12` stands “inactive”; under `O=c1cc(-c2ccc(O)c(O)c2)oc2cc(O)ccc12`, “inactive”.
For the molecule `COc1ccc2c(=O)cc(-c3ccccc3)oc2c1OC`, the outcome in experiment [5] was Active. Also, the outcome in experiment [1] was inactive.
On to `O=c1cc(-c2ccccc2)[nH]c2c(O)c(O)ccc12`, for which the result in experiment [6] was inactive.
On to `COc1ccc(-c2cc(=O)c3ccc(O)cc3o2)cc1`, for which the outcome in experiment [2] was Active. Further, the outcome in experiment [1] was inactive.
Consider `O=c1cc(-c2cncnc2)oc2c(O)c(O)ccc12`, for which the result in experiment [6] was Active.
In the case of `COc1cccc(-c2oc3ccccc3c(=O)c2OC)c1`, in experiment [1], the outcome was inactive.
For the molecule `O=c1cc(-c2ccc(O)cc2O)oc2ccccc12`, the result in experiment [1] was inactive.
`O=c1cc(-c2ccc(F)cc2)[nH]c2c(O)c(O)ccc12`: in experiment [6], the result was inactive.
For the molecule `O=c1cc(-c2cccc(O)c2O)oc2ccccc12`, the result in experiment [1] was inactive.
For the molecule `O=c1c(O)c(-c2cccc(O)c2)oc2cc(O)ccc12`, the outcome in experiment [1] was inactive.
Still for that read-out and setting: with `COc1cc(-c2oc3cc(O)ccc3c(=O)c2O)cc(OC)c1OC` the entry was “inactive”; with `O=c1cc(-c2ccccc2)oc2cccc(O)c12`, “inactive”.
`O=c1c(O)c(-c2ccccc2O)oc2c(O)c(O)ccc12`: the outcome in experiment [2] and in experiment [1] was Active.
As for `O=c1c(O)c(-c2ccccc2)oc2ccccc12`, the result in experiment [1] was inactive.
As for `COc1c(O)ccc2c(=O)c(-c3ccc(Cl)cc3)coc12`, the result in experiment [1] was inactive.
Regarding `C=C(C)[C@H]1CN[C@H](C(=O)O)[C@H]1CC(=O)O`, in the experiment with Mus musculus, the inhibition entry is “Active”.
Consider `COc1ccccc1-c1cc2ccc(O)cc2oc1=O`, for which the outcome in experiment [1] was inactive.
Regarding `O=c1cc(-c2ccccc2O)oc2c(O)c(O)ccc12`, the result in experiment [2] and in experiment [1] was Active.
Consider `O=c1cc(-c2ccc(O)cc2)oc2ccccc12`, for which the outcome in experiment [1] was inactive.
For the molecule `COc1ccc2c(=O)cc(-c3ccccc3)oc2c1O`, the result in experiment [5], in experiment [2] and in experiment [1] was Active.
